Values after ≈ are worked out from the molar mass of the structure shown.
Tests used:
[1] = test system: Staphylococcus aureus; assay: Antibacterial activity against multidrug-resistant Staphylococcus aureus isolate 2490 by broth microdilution assay; type: functional
Method in brief: (§1)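 Broth microdilution MIC per CLSI guidelines against clinical MRSA isolates, for β-lactams and test compound alone and in combination. Compounds were dissolved in DMSO. Growth was read by eye, in duplicate. FIC index = FIC(compound) + FIC(drug); synergy defined as FIC index ≤0.5.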

[2] = test system: Staphylococcus aureus; assay: Antibacterial activity against multidrug-resistant Staphylococcus aureus isolate 3411 by broth microdilution assay; type: functional; method in brief: as §1
[3] = test system: Staphylococcus aureus; assay: Synergistic antibacterial activity against multidrug-resistant Staphylococcus aureus isolate 2490 in presence of amoxicillin by broth microdilution assay; type: functional
Method in brief: (§2)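 Clinical MRSA isolate panel; compound and β-lactam tested alone and in combination by CLSI broth microdilution, compounds dissolved in DMSO, growth inhibition scored by eye, run in duplicate. FIC index = FIC(compound) + FIC(drug), each the MIC in combination divided by the MIC alone; an index ≤ 0.5 was called synergy.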

[4] = test system: Staphylococcus aureus; assay: Synergistic antibacterial activity against multidrug-resistant Staphylococcus aureus isolate 231 in presence of amoxicillin by broth microdilution assay; type: functional; method in brief: as §2
[5] = test system: Staphylococcus aureus; assay: Synergistic antibacterial activity against multidrug-resistant Staphylococcus aureus isolate 2919 in presence of amoxicillin by broth microdilution assay; type: functional
Method in brief: (§3)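 CLSI broth microdilution on clinical MRSA isolates. MICs were measured for the β-lactam alone, the test agent alone and the two combined. Compounds were dissolved in DMSO, and growth inhibition was scored by eye. FIC index is the sum, over both agents, of MIC in combination divided by MIC alone. An FIC index ≤0.5 was taken as synergy.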

[6] = test system: Staphylococcus aureus; assay: Synergistic antibacterial activity against multidrug-resistant Staphylococcus aureus isolate 2224 in presence of amoxicillin by broth microdilution assay; type: functional; method in brief: as §2
[7] = test system: Staphylococcus aureus; assay: Synergistic antibacterial activity against multidrug-resistant Staphylococcus aureus isolate 358 in presence of amoxicillin by broth microdilution assay; type: functional
[8] = test system: Staphylococcus aureus; assay: Synergistic antibacterial activity against multidrug-resistant Staphylococcus aureus isolate 358 in presence of methicillin by broth microdilution assay; type: functional
[9] = test system: Staphylococcus aureus; assay: Synergistic antibacterial activity against multidrug-resistant Staphylococcus aureus isolate 1344 in presence of cloxacillin by broth microdilution assay; type: functional; method in brief: as §2
[10] = test system: Staphylococcus aureus; assay: Synergistic antibacterial activity against multidrug-resistant Staphylococcus aureus isolate 3332 in presence of cloxacillin by broth microdilution assay; type: functional; method in brief: as §3
[11] = test system: Staphylococcus aureus; assay: Synergistic antibacterial activity against multidrug-resistant Staphylococcus aureus isolate 2895 in presence of cloxacillin by broth microdilution assay; type: functional; method in brief: as §3
[12] = test system: Staphylococcus aureus; assay: Synergistic antibacterial activity against multidrug-resistant Staphylococcus aureus isolate 3267 in presence of cloxacillin by broth microdilution assay; type: functional; method in brief: as §3
[13] = test system: Staphylococcus aureus; assay: Synergistic antibacterial activity against multidrug-resistant Staphylococcus aureus isolate 2973 in presence of cloxacillin by broth microdilution assay; type: functional; method in brief: as §3
[14] = test system: Staphylococcus aureus; assay: Synergistic antibacterial activity against multidrug-resistant Staphylococcus aureus isolate 85 in presence of cloxacillin by broth microdilution assay; type: functional
[15] = test system: Staphylococcus aureus; assay: Synergistic antibacterial activity against multidrug-resistant Staphylococcus aureus isolate 256 in presence of cefuroxime by broth microdilution assay; type: functional; method in brief: as §3
[16] = test system: Staphylococcus aureus; assay: Synergistic antibacterial activity against multidrug-resistant Staphylococcus aureus isolate 2224 in presence of cefuroxime by broth microdilution assay; type: functional; method in brief: as §2
[17] = test system: Staphylococcus aureus; assay: Synergistic antibacterial activity against multidrug-resistant Staphylococcus aureus isolate 417 in presence of meropenem by broth microdilution assay; type: functional
[18] = test system: Staphylococcus aureus; assay: Synergistic antibacterial activity against multidrug-resistant Staphylococcus aureus isolate 1136 in presence of meropenem by broth microdilution assay; type: functional; method in brief: as §2
[19] = test system: Staphylococcus aureus; assay: Synergistic antibacterial activity against multidrug-resistant Staphylococcus aureus isolate 2516 in presence of meropenem by broth microdilution assay; type: functional; method in brief: as §3
[20] = test system: Staphylococcus aureus; assay: Synergistic antibacterial activity against multidrug-resistant Staphylococcus aureus isolate 757 in presence of meropenem by broth microdilution assay; type: functional
[21] = test system: Staphylococcus aureus; assay: Synergistic antibacterial activity against multidrug-resistant Staphylococcus aureus isolate 2728 in presence of meropenem by broth microdilution assay; type: functional; method in brief: as §3
[22] = test system: Staphylococcus aureus; assay: Synergistic antibacterial activity against multidrug-resistant Staphylococcus aureus isolate 2973 in presence of meropenem by broth microdilution assay; type: functional; method in brief: as §3
[23] = test system: Staphylococcus aureus; assay: Synergistic antibacterial activity against multidrug-resistant Staphylococcus aureus isolate 2490 assessed as fractional Inhibitory concentration index in presence of amoxicillin by broth microdilution assay; type: functional
Method in brief: (§4)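 CLSI broth microdilution run on clinical MRSA isolates with each β-lactam alone, the test agent alone, and the two combined; agents dissolved in DMSO. Growth inhibition was read by eye. FIC index = FIC(compound) + FIC(β-lactam), where each FIC is the MIC in combination divided by the MIC alone. An index ≤0.5 was taken as synergy.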

[24] = test system: Staphylococcus aureus; assay: Synergistic antibacterial activity against multidrug-resistant Staphylococcus aureus isolate 254 assessed as fractional Inhibitory concentration index in presence of amoxicillin by broth microdilution assay; type: functional
[25] = test system: Staphylococcus aureus; assay: Synergistic antibacterial activity against multidrug-resistant Staphylococcus aureus isolate 2895 assessed as fractional Inhibitory concentration index in presence of amoxicillin by broth microdilution assay; type: functional
[26] = test system: Staphylococcus aureus; assay: Synergistic antibacterial activity against multidrug-resistant Staphylococcus aureus isolate 1402 assessed as fractional Inhibitory concentration index in presence of methicillin by broth microdilution assay; type: functional; method in brief: as §4
[27] = test system: Staphylococcus aureus; assay: Synergistic antibacterial activity against multidrug-resistant Staphylococcus aureus isolate 231 assessed as fractional Inhibitory concentration index in presence of cloxacillin by broth microdilution assay; type: functional; method in brief: as §4
[28] = test system: Staphylococcus aureus; assay: Synergistic antibacterial activity against multidrug-resistant Staphylococcus aureus isolate 774 assessed as fractional Inhibitory concentration index in presence of cloxacillin by broth microdilution assay; type: functional
[29] = test system: Staphylococcus aureus; assay: Synergistic antibacterial activity against multidrug-resistant Staphylococcus aureus isolate 2973 assessed as fractional Inhibitory concentration index in presence of cloxacillin by broth microdilution assay; type: functional
[30] = test system: Staphylococcus aureus; assay: Synergistic antibacterial activity against multidrug-resistant Staphylococcus aureus isolate 417 assessed as fractional Inhibitory concentration index in presence of cefuroxime by broth microdilution assay; type: functional
[31] = test system: Staphylococcus aureus; assay: Synergistic antibacterial activity against multidrug-resistant Staphylococcus aureus isolate 256 assessed as fractional Inhibitory concentration index in presence of cefuroxime by broth microdilution assay; type: functional
[32] = test system: Staphylococcus aureus; assay: Synergistic antibacterial activity against multidrug-resistant Staphylococcus aureus isolate 85 assessed as fractional Inhibitory concentration index in presence of cefuroxime by broth microdilution assay; type: functional
[33] = test system: Staphylococcus aureus; assay: Synergistic antibacterial activity against multidrug-resistant Staphylococcus aureus isolate 254 assessed as fractional Inhibitory concentration index in presence of meropenem by broth microdilution assay; type: functional
[34] = test system: Staphylococcus aureus; assay: Synergistic antibacterial activity against multidrug-resistant Staphylococcus aureus isolate 3332 assessed as fractional Inhibitory concentration index in presence of meropenem by broth microdilution assay; type: functional
[35] = test system: Staphylococcus aureus; assay: Synergistic antibacterial activity against multidrug-resistant Staphylococcus aureus isolate 2895 assessed as fractional Inhibitory concentration index in presence of meropenem by broth microdilution assay; type: functional
[36] = test system: Staphylococcus aureus; assay: Synergistic antibacterial activity against multidrug-resistant Staphylococcus aureus isolate 1402 assessed as fractional Inhibitory concentration index in presence of meropenem by broth microdilution assay; type: functional; method in brief: as §4
[37] = test system: Staphylococcus aureus; assay: Synergistic antibacterial activity against multidrug-resistant Staphylococcus aureus isolate 2919 assessed as fractional Inhibitory concentration index in presence of meropenem by broth microdilution assay; type: functional
[38] = Tmax in Sprague-Dawley rat at 50 mg/kg, po by UPLC-MS/MS analysis; type: ADME, organism-based; settings: in vivo
[39] = AUC (0 to infinity) in Sprague-Dawley rat at 1 mg/kg, iv by UPLC-MS/MS analysis; type: ADME, organism-based; design: dose 1 mg/kg, time infinity, route intravenous; settings: in vivo

**Q.** For `CCCCCCCCCNc1ccc(F)c(C(N)=O)c1F`, which MIC [1] is on record?
**A.** Its MIC is 16 µg/mL (≈ 53.6 µM).

**Q.** And the MIC [2]?
**A.** Its MIC is 2 µg/mL (≈ 6.7 µM).

**Q.** And the MIC [3]?
**A.** Its MIC is 8 µg/mL.

**Q.** What about the MIC [4] of the same compound?
**A.** The MIC was 4 µg/mL.

**Q.** What about the MIC [5] of the same compound?
**A.** Its MIC is 8 µg/mL.

**Q.** And the MIC [6]?
**A.** Its MIC is 64 µg/mL.

**Q.** And the MIC [7]?
**A.** The MIC was 4 µg/mL.

**Q.** And the MIC [8]?
**A.** The MIC was 2 µg/mL.

**Q.** What about the MIC [9] of the same compound?
**A.** The MIC was 1 µg/mL.

**Q.** And the MIC [10]?
**A.** Its MIC is 2 µg/mL.

**Q.** And the MIC [11]?
**A.** The MIC was 2 µg/mL.

**Q.** What about the MIC [12] of the same compound?
**A.** Its MIC is 1 µg/mL.

**Q.** What about the MIC [13] of the same compound?
**A.** Its MIC is 1 µg/mL.

**Q.** What about the MIC [14] of the same compound?
**A.** The MIC was 0.5 µg/mL.

**Q.** What about the MIC [15] of the same compound?
**A.** The MIC was 2 µg/mL.

**Q.** What about the MIC [16] of the same compound?
**A.** The MIC was 2 µg/mL.

**Q.** What about the MIC [17] of the same compound?
**A.** The MIC was 4 µg/mL.

**Q.** What about the MIC [18] of the same compound?
**A.** Its MIC is 8 µg/mL.

**Q.** And the MIC [19]?
**A.** The MIC was 4 µg/mL.

**Q.** What about the MIC [20] of the same compound?
**A.** The MIC was 16 µg/mL.

**Q.** What about the MIC [21] of the same compound?
**A.** The MIC was 4 µg/mL.

**Q.** What about the MIC [22] of the same compound?
**A.** Its MIC is 4 µg/mL.

**Q.** What about the “fractional inhibitory concentration index (FICI)” value [23] of the same compound?
**A.** The value was 0.6.

**Q.** And the “fractional inhibitory concentration index (FICI)” value [24]?
**A.** Its value is 0.6.

**Q.** And the “fractional inhibitory concentration index (FICI)” value [25]?
**A.** Its value is 1.1.

**Q.** And the “fractional inhibitory concentration index (FICI)” value [26]?
**A.** The value was 0.6.

**Q.** What about the “fractional inhibitory concentration index (FICI)” value [27] of the same compound?
**A.** Its value is 0.3.

**Q.** What about the “fractional inhibitory concentration index (FICI)” value [28] of the same compound?
**A.** Its value is 0.5.

**Q.** What about the “fractional inhibitory concentration index (FICI)” value [29] of the same compound?
**A.** The value was 0.1.

**Q.** And the “fractional inhibitory concentration index (FICI)” value [30]?
**A.** The value was 0.1.

**Q.** And the “fractional inhibitory concentration index (FICI)” value [31]?
**A.** Its value is 0.

**Q.** What about the “fractional inhibitory concentration index (FICI)” value [32] of the same compound?
**A.** Its value is 0.3.

**Q.** What about the “fractional inhibitory concentration index (FICI)” value [33] of the same compound?
**A.** The value was 1.5.

**Q.** What about the “fractional inhibitory concentration index (FICI)” value [34] of the same compound?
**A.** The value was 2.3.

**Q.** What about the “fractional inhibitory concentration index (FICI)” value [35] of the same compound?
**A.** The value was 2.1.

**Q.** What about the “fractional inhibitory concentration index (FICI)” value [36] of the same compound?
**A.** The value was 5.

**Q.** And the “fractional inhibitory concentration index (FICI)” value [37]?
**A.** The value was 4.3.

**Q.** What about the Tmax [38] of the same compound?
**A.** The Tmax was 2 h.

**Q.** And the AUC(0-inf) [39]?
**A.** Its AUC(0-inf) is 1600 ng·h/mL.

— ChEMBL document CHEMBL4330069, “Boosting the efficacy of anti-MRSA β-lactam antibiotics via an easily accessible, non-cytotoxic and orally bioavailable FtsZ inhibitor” (Eur J Med Chem, 2019)
